Data published in ChEMBL document CHEMBL1145336, “1-aryl-3-(4-pyridine-2-ylpiperazin-1-yl)propan-1-one oximes as potent dopamine D4 receptor agonists for the treatment of erectile dysfunction” (J Med Chem, 2006).
Active and inactive are the calls of the source. The calls are words filed in the database; no cut-off is given here.

Key:
Rattus norvegicus [1] = assay: Activity against penile erection in Wistar rat at 0.1 umol/kg, sc; format: functional
Summary of the method: (§1)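 Male Wistar rats, dosed subcutaneously, were weighed and adapted to a red-lit testing room for 60 min; experiments ran between 9:00 a.m. and 3:00 p.m. Erections were counted by direct observation for 60 min after dosing. The share of animals with one or more erections was reported as incidence (percent), n = 8-30 rats.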

D(2) dopamine receptor [2] = molecular target: T1, D(2) dopamine receptor (Homo sapiens, UniProt P14416); assay: Agonist activity at human recombinant D2 receptor expressed in HEK293 cells by FLIPR assay; format: functional, cell-based
Summary of the method: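 Calcium flux (FLIPR) in HEK-293 cells coexpressing recombinant human D2L with chimeric Gqo5. Efficacy is the maximal response relative to 10 µM dopamine (100%). EC50 is the concentration giving half-maximal stimulation. Values are means (SEM, n ≥ 3).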

D(4) dopamine receptor [3] = molecular target: T2, D(4) dopamine receptor (Homo sapiens, UniProt P21917); assay: Activity at human recombinant D4.4 receptor expressed in HEK293 cells by FLIPR assay; format: functional, cell-based
T2 sequence (P21917 whole entry): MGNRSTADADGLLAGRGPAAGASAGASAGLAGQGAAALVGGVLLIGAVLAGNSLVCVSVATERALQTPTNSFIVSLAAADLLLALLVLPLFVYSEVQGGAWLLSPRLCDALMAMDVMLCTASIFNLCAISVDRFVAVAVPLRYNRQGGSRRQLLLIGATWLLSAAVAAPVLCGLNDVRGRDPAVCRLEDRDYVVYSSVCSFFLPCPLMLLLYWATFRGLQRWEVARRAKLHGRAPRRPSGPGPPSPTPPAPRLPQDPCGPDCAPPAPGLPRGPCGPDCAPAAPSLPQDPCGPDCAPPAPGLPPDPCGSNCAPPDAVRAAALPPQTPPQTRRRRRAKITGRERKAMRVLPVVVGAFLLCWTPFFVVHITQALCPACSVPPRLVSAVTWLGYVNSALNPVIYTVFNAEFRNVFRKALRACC

D(4) dopamine receptor [4] = molecular target: T2, D(4) dopamine receptor; assay: Displacement of [3H]A-369508 from human recombinant D4.4 receptor expressed in HEK293 cell membrane; format: cell membranes
Summary of the method: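 Competition binding against the D4-selective agonist radioligand [3H]-A-369508, using membranes from HEK-293 cells engineered to express human D4.4. Mean values (SEM, n ≥ 4).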

D(2) dopamine receptor [5] = molecular target: T1, D(2) dopamine receptor; assay: Displacement of [125I]PIPAT from human recombinant D2L receptor expressed in HEK293 cells
D(2) dopamine receptor [6] = molecular target: T1, D(2) dopamine receptor; assay: Antagonist activity at human recombinant D2 receptor expressed in HEK293 cells by FLIPR assay; format: functional, cell-based
Rattus norvegicus [7] = assay: Activity against penile erection in Wistar rat at 0.3 umol/kg, sc; format: functional; summary of the method: as §1
[8] = molecular target: D(4) dopamine receptor (Homo sapiens) (UniProt P21917); assay: Agonist activity at human recombinant D4.4 receptor expressed in HEK293 cells by FLIPR assay relative to dopamine
Rattus norvegicus [9] = assay: Inhibition of (E)-1-(4-chlorophenyl)-3-(4-pyridin-2-ylpiperazin-1-yl)propan-1-one O-methyloxime-induced erectogenic effect in Wistar rat at 10 umol/kg, ip; format: functional, organism-based
Rattus norvegicus [10] = assay: Inhibition of (E)-1-(4-chlorophenyl)-3-(4-pyridin-2-ylpiperazin-1-yl)propan-1-one O-methyloxime-induced erectogenic effect in Wistar rat at 1 umol/kg, ip; format: functional, organism-based
Rattus norvegicus [11] = assay: Activity against penile erection in Wistar rat at 0.03 umol/kg, sc; format: functional; summary of the method: as §1
[12] = Bioavailability in rat at 1 mg/kg, po; format: ADME, organism-based; conditions: in vivo
Summary of the method: (§2)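 Pharmacokinetics in rat and dog after a 1 mg/kg dose given subcutaneously or orally. Oral bioavailability (F, %), volume of distribution (Vβ, L/kg) and half-life (T1/2, h) were determined.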

Canis familiaris [13] = organism: Canis familiaris; assay: Prolongation of canine cardiac Purkinje fiber repolarization; format: functional, Canis lupus familiaris
[14] = Bioavailability in rat at 1 mg/kg, sc; format: ADME, organism-based; conditions: in vivo; summary of the method: as §2
[15] = Half life in rat at 1 mg/kg, po; format: ADME, organism-based; parameters: dose 1 mg/kg, route oral; conditions: in vivo; summary of the method: as §2
Mustela putorius furo = assay: Emetic activity in ferret at 0.03 to 3 umol/kg, sc; format: functional, organism-based
Mus musculus [16] = assay: Lowering of ptosis in mouse at 10 umol/kg by Irvin test; format: functional, organism-based
Canis familiaris [17] = assay: Volume of distribution in dog at 1 mg/kg, sc; format: ADME, organism-based, Canis lupus familiaris; parameters: dose 1 mg/kg, route subcutaneous; conditions: in vivo; summary of the method: as §2
Mus musculus [18] = assay: Lowering of hypoactivity in mouse at 10 umol/kg by Irvin test; format: functional, organism-based
Mus musculus [19] = assay: Lowering of piloerection in mouse at 10 umol/kg by Irvin test; format: functional, organism-based
[20] = Half life in rat at 1 mg/kg, sc; format: ADME, organism-based; parameters: dose 1 mg/kg, route subcutaneous; conditions: in vivo; summary of the method: as §2
[21] = Half life in dog at 1 mg/kg, po; format: ADME, organism-based, Canis lupus familiaris; parameters: dose 1 mg/kg, route oral; conditions: in vivo; summary of the method: as §2
Rattus norvegicus [22] = assay: Volume of distribution in rat at 1 mg/kg, sc; format: ADME, organism-based; parameters: dose 1 mg/kg, route subcutaneous; conditions: in vivo; summary of the method: as §2
[23] = Bioavailability in dog at 1 mg/kg, po; format: ADME, organism-based, Canis lupus familiaris; conditions: in vivo; summary of the method: as §2
Mus musculus [24] = assay: Lowering of hypothermia in mouse at 10 umol/kg by Irvin test; format: functional, organism-based
Rattus norvegicus [25] = assay: Inhibition of (E)-1-(4-chlorophenyl)-3-(4-pyridin-2-ylpiperazin-1-yl)propan-1-one O-methyloxime-induced erectogenic effect in Wistar rat at 3 umol/kg, ip; format: functional, organism-based
Rattus norvegicus [26] = assay: Activity against penile erection in Wistar rat at 1.0 umol/kg, sc; format: functional; summary of the method: as §1

T1 sequence (P14416 whole entry): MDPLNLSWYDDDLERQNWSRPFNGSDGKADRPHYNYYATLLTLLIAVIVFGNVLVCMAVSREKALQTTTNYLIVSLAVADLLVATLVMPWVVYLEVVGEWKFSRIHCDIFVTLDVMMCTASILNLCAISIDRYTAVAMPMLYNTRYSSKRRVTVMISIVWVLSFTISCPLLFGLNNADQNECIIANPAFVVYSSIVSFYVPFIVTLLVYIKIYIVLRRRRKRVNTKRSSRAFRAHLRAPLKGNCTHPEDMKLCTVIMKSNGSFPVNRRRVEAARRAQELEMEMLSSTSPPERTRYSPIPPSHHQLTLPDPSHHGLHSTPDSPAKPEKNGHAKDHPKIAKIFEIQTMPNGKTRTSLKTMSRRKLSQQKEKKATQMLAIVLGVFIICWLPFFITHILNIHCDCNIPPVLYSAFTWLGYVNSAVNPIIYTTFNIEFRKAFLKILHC

Row | SMILES | EC50 (D(2) dopamine receptor [2]) [µM] | EC50 (D(4) dopamine receptor [3]) [nM] | Ki (D(4) dopamine receptor [4]) [nM] | Ki (D(2) dopamine receptor [5]) [nM] | IC50 (D(2) dopamine receptor [6]) [µM] | Activity (Rattus norvegicus [7]) [%] | also measured
1 | CO/N=C(\CCN1CCN(c2ccccn2)CC1)c1cc(F)cc(F)c1 | > 10 | 37.2 | 110 | 132 | > 10 | – | Activity (Rattus norvegicus [1]): 68%
2 | CCO/N=C(\CCN1CCN(c2ccccn2)CC1)c1ccccc1 | > 10 | 28.5 | 38 | 128 | > 10 | 55 | –
3 | CO/N=C(\CCN1CCN(c2ccccn2)CC1)c1ccc(F)cc1 | > 10 | 48.8 | 14.2 | 168 | > 10 | 50 | –
4 | CO/N=C(/CCCN1CCN(c2ccccn2)CC1)c1ccc(F)cc1 | 0.366 | 33.5 | – | – | > 10 | – | Efficacy [8]: 65%
5 | CO/N=C(\CCN1CCN(c2ccccn2)CC1)c1ccc(Cl)c(Cl)c1 | > 10 | 542 | 6.4 | 64.5 | > 10 | 76 | –
6 | O=c1[nH]c2ccccc2n1CCCN1CCC(n2c(=O)[nH]c3cc(Cl)ccc32)CC1 | – | – | – | – | – | – | Activity (Rattus norvegicus [9]): inactive
7 | O=C(CCCN1CCC(O)(c2ccc(Cl)cc2)CC1)c1ccc(F)cc1 | – | – | – | – | – | – | Activity (Rattus norvegicus [10]): Active
8 | CO/N=C(\CCN1CCN(c2ccccn2)CC1)c1ccc(C)c(C)c1 | > 10 | 108 | 27.5 | 137 | > 10 | – | Activity (Rattus norvegicus [1]): 68%
9 | CO/N=C(\CCN1CCN(c2ccccn2)CC1)c1ccc(Cl)cc1 | > 10 | 37.6 | 38.2 | 63.8 | > 10 | – | Activity (Rattus norvegicus [11]): 85%; bioavailability [12]: 16.3%; Activity (Canis familiaris [13]): 14.7%; bioavailability [14]: 94.8%; half-life [15]: 138 min; Activity (Mustela putorius furo): inactive; Activity (Mus musculus [16]): Active; Vbeta (Canis familiaris [17]): 4.8 L/kg; Activity (Mus musculus [18]): Active; Activity (Mus musculus [19]): Active; half-life [20]: 114 min; half-life [21]: 372 min; Vbeta (Rattus norvegicus [22]): 4.3 L/kg; bioavailability [23]: 39.8%; Activity (Mus musculus [24]): Active
10 | CN1CCN(C2=Nc3cc(Cl)ccc3Nc3ccccc32)CC1 | – | – | – | – | – | – | Activity (Rattus norvegicus [25]): Active
11 | CO/N=C(\CN1CCN(c2ccccn2)CC1)c1ccc(F)cc1 | > 10 | 43.8 | 2050 | 2530 | > 10 | 77 | –
12 | CO/N=C(\CCN1CCN(c2ccccn2)CC1)c1ccccc1 | > 10 | 32 | 22.8 | 172 | > 10 | – | Activity (Rattus norvegicus [1]): 77%
13 | O/N=C(\CCN1CCN(c2ccccn2)CC1)c1ccccc1 | > 10 | 4.4 | 25.4 | 257 | > 10 | 60 | bioavailability [12]: 0%; bioavailability [14]: 68.1%; Vbeta (Canis familiaris [17]): 1.8 L/kg; half-life [20]: 48 min; Vbeta (Rattus norvegicus [22]): 1 L/kg; bioavailability [23]: 0%
14 | CO/N=C(/CCN1CCN(c2ccccn2)CC1)c1ccc(F)cc1 | > 10 | 13.6 | 53.3 | 221 | > 10 | – | –
15 | N#CCO/N=C(\CCN1CCN(c2ccccn2)CC1)c1ccccc1 | > 10 | 33 | 88 | 140 | > 10 | – | –
16 | Cc1cccc(C(=O)NCN2CCN(c3ccccc3C#N)CC2)c1 [PD-168,077] | > 10 | – | – | – | > 10 | 79 | –
17 | CO/N=C(\CCN1CCN(c2ccccn2)CC1)c1ccccc1C | > 10 | 74 | 11.4 | 112 | > 10 | – | –
18 | CN1CCc2cccc3c2[C@H]1Cc1ccc(O)c(O)c1-3 [APOMORPHINE] | – | – | – | – | – | – | Activity (Rattus norvegicus [1]): 85%
19 | CO/N=C(\CCN1CCN(c2ccccn2)CC1)c1ccc(F)c(Cl)c1 | > 10 | 148 | 71.2 | 171 | > 10 | – | bioavailability [12]: 18.6%; Activity (Rattus norvegicus [26]): 85%; Vbeta (Canis familiaris [17]): 3.8 L/kg; half-life [21]: 366 min; Vbeta (Rattus norvegicus [22]): 8.2 L/kg; bioavailability [23]: 42.9%
